Reference: ChEMBL document CHEMBL4028810, “Synthesis and biological evaluation of novel chalcone derivatives as a new class of microtubule destabilizing agents” (Eur J Med Chem, 2017)
pIC50: −log10 of the molar value. Calls of active or inactive are those of the source. No cut-off for these calls is given here.

Tests used:
NCI-H460 = experiment: Cytotoxicity against human NCI-H460 cells after 48 hrs by MTT assay; assay type: functional, cell-based; details: NCI-H460, 48 h
Summary of the method: (§1)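 Log-phase cells were seeded at about 1 × 10⁵ cells/mL in 96-well plates and allowed to settle 12 h at 37 °C in 5% CO₂. Compounds were added at five concentrations for 48 h. Absorbance was read at dual wavelength 570/630 nm. Survival was expressed as a percentage of control, and IC50 was calculated by the Bliss method (n = 5). Each test was run in triplicate.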

HepG2 = experiment: Cytotoxicity against human HepG2 cells after 48 hrs by MTT assay; assay type: functional, cell-based; details: HepG2, 48 h; summary of the method: as §1
MGC-803 = experiment: Cytotoxicity against human MGC803 cells after 48 hrs by MTT assay; assay type: functional, cell-based; details: MGC-803, 48 h; summary of the method: as §1
SK-OV-3 = experiment: Cytotoxicity against human SKOV3 cells after 48 hrs by MTT assay; assay type: functional, cell-based; details: SK-OV-3, 48 h; summary of the method: as §1
T-24 = experiment: Cytotoxicity against human T24 cells after 48 hrs by MTT assay; assay type: functional, cell-based; details: T-24, 48 h; summary of the method: as §1
L02 = experiment: Cytotoxicity against human HL7702 cells after 48 hrs by MTT assay; assay type: cell-based; details: L02, 48 h; summary of the method: as §1
Sus scrofa [1] = species: Sus scrofa; experiment: Inhibition of porcine brain tubulin polymerization at 10 uM measured at 1 min interval for 40 mins by spectrophotometric method
Summary of the method: (§2)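 Purified brain tubulin, final 3.0 mg/mL, was added to start the reaction in 80 mM PIPES pH 6.9, 2.0 mM MgCl₂, 0.5 mM EGTA, 1 mM GTP and 10.2% glycerol, with the other components prewarmed to 37 °C. Compounds were tested at 10 or 15 µM. Polymerization at 37 °C was followed as absorbance at 340 nm over 40 min.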

Sus scrofa [2] = species: Sus scrofa; experiment: Inhibition of porcine brain tubulin polymerization at 15 uM measured at 1 min interval for 40 mins by spectrophotometric method; summary of the method: as §2
A549/TR = experiment: Cytotoxicity against human A549/TR cells after 48 hrs by MTT assay; assay type: functional, cell-based; summary of the method: as §1
HeLa = experiment: Cytotoxicity against human HeLa cells after 48 hrs by MTT assay; assay type: functional, cell-based; summary of the method: as §1
[3] = Cytotoxicity against human HeLa/TR cells after 48 hrs by MTT assay; assay type: functional, cell-based; summary of the method: as §1

inhibition (Sus scrofa [1])	inhibition (Sus scrofa [2])	Structure (SMILES)	pIC50 (NCI-H460)	pIC50 (HepG2)	pIC50 (MGC-803)	pIC50 (SK-OV-3)	pIC50 (T-24)	pIC50 (L02)	pIC50 (A549/TR)	pIC50 (HeLa)	pIC50 [3]
–	–	COc1ccc(/C=C/C(=O)c2ccc(OC)c3c2OC(C)(C)C=C3)cc1OCC(=O)Nc1ccccc1Cl	4.89	4.93	4.85	4.84	4.81	< 4.30	–	–	–
–	–	COc1ccc(/C=C/C(=O)c2ccc(OC)c3c2OC(C)(C)C=C3)cc1OCC(=O)Nc1ccccc1Br	4.70	4.56	4.49	4.52	4.63	< 4.30	–	–	–
–	–	COc1ccc(/C=C/C(=O)c2cc(OC)c(OC)c(OC)c2)cc1OCC(=O)Nc1ccccc1F	5.17	5.12	5.09	5.02	4.97	< 4.30	–	–	–
–	–	COc1ccc(/C=C/C(=O)c2ccc(OC)c3c2OC(C)(C)C=C3)cc1OCC(=O)Nc1ccccc1	4.76	4.69	4.74	4.68	4.68	< 4.30	–	–	–
–	–	COc1ccccc1NC(=O)COc1cc(/C=C/C(=O)c2cc(OC)c(OC)c(OC)c2)ccc1OC	4.92	4.87	4.83	4.79	4.76	< 4.30	–	–	–
–	–	COc1ccc(/C=C/C(=O)c2cc(OC)c(OC)c(OC)c2)cc1OCC(=O)Nc1ccc(F)cc1	4.72	4.67	4.68	4.65	4.61	< 4.30	–	–	–
–	–	COc1ccc(/C=C/C(=O)c2cc(OC)c(OC)c(OC)c2)cc1OCC(=O)Nc1ccc(Cl)cc1	4.70	4.69	4.58	4.57	4.66	< 4.30	–	–	–
Active	–	COc1ccc(/C=C\c2cc(OC)c(OC)c(OC)c2)cc1O	–	–	–	–	–	–	–	–	–
–	–	COc1ccc(/C=C/C(=O)c2cc(OC)c(OC)c(OC)c2)cc1OCC(=O)Nc1ccc(O)cc1	< 4.30	< 4.30	4.44	< 4.30	< 4.30	< 4.30	–	–	–
–	Active	COc1ccccc1NC(=O)COc1cc(/C=C/C(=O)c2ccc(OC)c3c2OC(C)(C)C=C3)ccc1OC	5.26	5.13	5.17	5.08	5.11	< 4.30	–	–	–
–	–	COc1ccc(/C=C/C(=O)c2ccc(OC)c3c2OC(C)(C)C=C3)cc1OCC(=O)Nc1ccc(O)cc1	4.75	4.81	4.68	4.84	4.74	< 4.30	–	–	–
–	–	COc1ccc(/C=C/C(=O)c2ccc(OC)c3c2OC(C)(C)C=C3)cc1 [MILLEPACHINE]	5.12	5.34	4.96	5.01	4.96	4.60	–	–	–
–	–	COc1ccc(/C=C/C(=O)c2cc(OC)c(OC)c(OC)c2)cc1OCC(=O)Nc1ccc(C)cc1	5.11	5.05	4.99	4.99	4.94	< 4.30	–	–	–
–	–	COc1ccc(/C=C/C(=O)c2ccc(OC)c3c2OC(C)(C)C=C3)cc1OCC(=O)Nc1ccccc1F	4.77	4.72	4.69	4.73	4.76	< 4.30	–	–	–
–	–	COc1ccc(/C=C/C(=O)c2cc(OC)c(OC)c(OC)c2)cc1OCC(=O)Nc1ccc(Br)cc1	4.99	4.98	4.89	4.88	4.94	< 4.30	–	–	–
–	–	COc1ccc(NC(=O)COc2cc(/C=C/C(=O)c3cc(OC)c(OC)c(OC)c3)ccc2OC)cc1	5.15	5.12	5.07	5.01	5.03	< 4.30	–	–	–
–	–	COc1ccc(/C=C/C(=O)c2ccc(OC)c3c2OC(C)(C)C=C3)cc1OCC(=O)Nc1ccc(Br)cc1	4.69	4.64	4.76	4.72	4.70	< 4.30	–	–	–
–	–	COc1ccc(/C=C/C(=O)c2cc(OC)c(OC)c(OC)c2)cc1OCC(=O)Nc1ccccc1	4.95	4.99	4.84	4.97	4.90	< 4.30	–	–	–
–	–	COc1ccc(/C=C/C(=O)c2cc(OC)c(OC)c(OC)c2)cc1OCC(=O)Nc1ccccc1C	4.64	4.58	4.55	4.55	4.57	< 4.30	–	–	–
–	–	COc1ccc(NC(=O)COc2cc(/C=C/C(=O)c3ccc(OC)c4c3OC(C)(C)C=C4)ccc2OC)cc1	5.07	5.05	5.17	5.04	5.02	< 4.30	–	–	–
–	–	COc1ccc(/C=C/C(=O)c2ccc(OC)c3c2OC(C)(C)C=C3)cc1OCC(=O)Nc1ccc(F)cc1	4.85	4.85	4.87	4.86	4.75	< 4.30	–	–	–
Active	–	CC(=O)O[C@H]1C(=O)[C@@]2(C)[C@H]([C@H](OC(=O)c3ccccc3)[C@]3(O)C[C@H](OC(=O)[C@H](O)[C@@H](NC(=O)c4ccccc4)c4ccccc4)C(C)=C1C3(C)C)[C@]1(OC(C)=O)CO[C@@H]1C[C@@H]2O [PACLITAXEL]	–	–	–	–	–	–	5.82	8.09	5.82
–	–	COc1ccc(/C=C/C(=O)c2ccc(OC)c3c2OC(C)(C)C=C3)cc1OCC(=O)Nc1ccccc1C	5.10	5.03	4.99	5.00	5.01	< 4.30	–	–	–
–	–	COc1ccc(/C=C/C(=O)c2ccc(OC)c3c2OC(C)(C)C=C3)cc1OCC(=O)Nc1ccc(C)cc1	5.06	5.03	5.08	5.02	4.99	< 4.30	–	–	–
–	–	COc1ccc(/C=C/C(=O)c2cc(OC)c(OC)c(OC)c2)cc1OCC(=O)Nc1ccccc1Br	4.99	4.82	4.84	4.78	4.72	< 4.30	–	–	–
–	–	COc1ccc(/C=C/C(=O)c2ccc(OC)c3c2OC(C)(C)C=C3)cc1OCC(=O)Nc1ccc(Cl)cc1	4.89	4.81	4.71	4.70	4.77	< 4.30	–	–	–
